Laboratory results as given in ChEMBL document CHEMBL4477233, “Discovery of novel TAOK2 inhibitor scaffolds from high-throughput screening” (Bioorg Med Chem Lett, 2016).

Assays:
[1] = target: T1, Serine/threonine-protein kinase TAO2 (Rattus norvegicus, UniProt Q9JLS3); assay: Inhibition of rat TAOK2 (1 to 320 residues) expressed in Baculovirus/insect cell expression system assessed as remaining activity using MBP as substrate and [32P]ATP measured after 10 mins by Kinase-Glo assay
T1 sequence (Q9JLS3 whole entry): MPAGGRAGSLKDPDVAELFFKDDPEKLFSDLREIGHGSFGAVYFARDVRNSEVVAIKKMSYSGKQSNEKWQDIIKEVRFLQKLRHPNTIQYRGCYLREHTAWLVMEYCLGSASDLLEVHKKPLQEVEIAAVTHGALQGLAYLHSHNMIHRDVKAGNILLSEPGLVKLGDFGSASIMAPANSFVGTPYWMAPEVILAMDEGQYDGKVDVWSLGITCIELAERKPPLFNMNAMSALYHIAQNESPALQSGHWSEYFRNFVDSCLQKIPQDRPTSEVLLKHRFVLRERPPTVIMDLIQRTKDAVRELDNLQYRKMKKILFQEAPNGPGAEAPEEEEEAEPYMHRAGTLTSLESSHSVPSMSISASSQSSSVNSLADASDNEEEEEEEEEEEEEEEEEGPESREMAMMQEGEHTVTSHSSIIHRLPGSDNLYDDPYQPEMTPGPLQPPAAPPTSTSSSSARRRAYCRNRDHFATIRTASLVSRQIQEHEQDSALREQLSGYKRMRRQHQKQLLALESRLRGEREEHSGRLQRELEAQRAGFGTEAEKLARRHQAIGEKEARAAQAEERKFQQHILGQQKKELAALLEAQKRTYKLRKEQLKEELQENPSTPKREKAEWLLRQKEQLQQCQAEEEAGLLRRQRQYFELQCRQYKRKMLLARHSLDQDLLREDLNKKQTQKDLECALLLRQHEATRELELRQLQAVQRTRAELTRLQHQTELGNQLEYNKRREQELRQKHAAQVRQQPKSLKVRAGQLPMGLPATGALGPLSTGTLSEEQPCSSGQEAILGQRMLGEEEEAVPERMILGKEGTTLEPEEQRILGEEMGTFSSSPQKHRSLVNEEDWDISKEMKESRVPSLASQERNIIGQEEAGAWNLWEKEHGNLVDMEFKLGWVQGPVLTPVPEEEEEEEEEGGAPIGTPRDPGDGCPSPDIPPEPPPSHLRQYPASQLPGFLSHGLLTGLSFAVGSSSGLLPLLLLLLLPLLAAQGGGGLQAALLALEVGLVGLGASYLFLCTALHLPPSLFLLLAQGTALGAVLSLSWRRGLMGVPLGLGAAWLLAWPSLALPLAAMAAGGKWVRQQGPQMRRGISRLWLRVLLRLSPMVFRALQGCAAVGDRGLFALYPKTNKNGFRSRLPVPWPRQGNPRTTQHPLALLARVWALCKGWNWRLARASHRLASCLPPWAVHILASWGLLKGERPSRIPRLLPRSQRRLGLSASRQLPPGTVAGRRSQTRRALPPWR

[2] = target: MAP kinase p38 (Homo sapiens) (UniProt O15264+Q15759+Q16539+P53778); assay: Binding affinity to p38 (unknown origin) assessed as change in melting temperature at 1 uM by SYPRO orange dye-based DSF analysis; type: protein assay
In short: (§1)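 Differential scanning fluorimetry: each compound's melting-temperature shift (ΔTm, °C) was measured on the kinase protein. Compounds giving a TAOK2 ΔTm above 0.5 °C were also run against p38 and ASK1. Selectivity (ΔΔTm) was taken as the TAOK2 ΔTm minus the p38 or ASK1 ΔTm.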

[3] = target: T2, Mitogen-activated protein kinase kinase kinase 5 (Homo sapiens) (UniProt Q99683); assay: Binding affinity to ASK1 (unknown origin) assessed as change in melting temperature at 1 uM by SYPRO orange dye-based DSF analysis; in short: as §1
T2 sequence (whole entry): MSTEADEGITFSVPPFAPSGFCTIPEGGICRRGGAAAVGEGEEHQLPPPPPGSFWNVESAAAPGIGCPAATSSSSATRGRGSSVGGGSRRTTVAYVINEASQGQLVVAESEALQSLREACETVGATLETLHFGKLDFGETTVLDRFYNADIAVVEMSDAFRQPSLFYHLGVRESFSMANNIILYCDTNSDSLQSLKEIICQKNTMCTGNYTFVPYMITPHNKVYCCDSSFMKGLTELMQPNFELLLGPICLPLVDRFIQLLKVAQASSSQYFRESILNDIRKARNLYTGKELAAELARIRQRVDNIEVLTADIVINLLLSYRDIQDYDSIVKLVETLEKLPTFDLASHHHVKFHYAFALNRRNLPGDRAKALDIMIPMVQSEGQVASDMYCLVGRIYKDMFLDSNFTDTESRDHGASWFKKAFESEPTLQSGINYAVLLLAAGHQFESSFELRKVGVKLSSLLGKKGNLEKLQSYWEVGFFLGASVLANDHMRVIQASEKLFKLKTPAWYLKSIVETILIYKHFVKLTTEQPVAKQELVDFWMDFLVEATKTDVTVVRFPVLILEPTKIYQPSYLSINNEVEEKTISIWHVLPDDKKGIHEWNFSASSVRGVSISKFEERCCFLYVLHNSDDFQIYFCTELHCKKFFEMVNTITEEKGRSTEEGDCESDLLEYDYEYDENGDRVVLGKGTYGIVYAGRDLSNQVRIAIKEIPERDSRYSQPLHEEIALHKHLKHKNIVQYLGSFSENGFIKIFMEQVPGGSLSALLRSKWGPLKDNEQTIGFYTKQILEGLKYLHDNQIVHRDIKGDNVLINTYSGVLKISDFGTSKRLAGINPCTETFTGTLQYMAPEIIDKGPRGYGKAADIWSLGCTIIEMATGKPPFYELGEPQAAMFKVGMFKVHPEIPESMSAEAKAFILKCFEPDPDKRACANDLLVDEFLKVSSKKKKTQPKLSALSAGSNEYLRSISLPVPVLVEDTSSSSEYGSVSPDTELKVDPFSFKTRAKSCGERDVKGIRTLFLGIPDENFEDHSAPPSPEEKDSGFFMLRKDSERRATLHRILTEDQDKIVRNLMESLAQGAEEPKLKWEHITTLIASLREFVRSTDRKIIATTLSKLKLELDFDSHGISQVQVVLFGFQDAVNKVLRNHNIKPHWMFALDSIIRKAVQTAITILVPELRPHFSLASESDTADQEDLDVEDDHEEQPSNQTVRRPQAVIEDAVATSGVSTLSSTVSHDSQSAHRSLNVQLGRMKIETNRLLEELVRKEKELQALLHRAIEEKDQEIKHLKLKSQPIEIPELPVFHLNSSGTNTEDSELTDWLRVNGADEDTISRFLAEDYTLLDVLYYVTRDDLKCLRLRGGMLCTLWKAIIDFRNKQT

[4] = target: T3, Serine/threonine-protein kinase TAO2 (Rattus norvegicus) (UniProt Q9JLS3); assay: Binding affinity to rat TAOK2 (1 to 320 residues) expressed in Baculovirus/insect cell expression system assessed as change in melting temperature at 1 uM by SYPRO orange dye-based DSF analysis; in short: as §1
T3 sequence (whole entry): T1 sequence (Q9JLS3 whole entry)

Structure (SMILES)	IC50 [1]	ΔTm [2]	ΔTm [3]	ΔTm [4]
O=C(O)c1cc(-c2ccc(-c3ccccc3[N+](=O)[O-])o2)nc2ccc3ccccc3c12	3 µM	1.5 °C	1.7 °C	2.2 °C
CCC(=O)Nc1nc(C)c(-c2csc(Nc3cc(OC)ccc3OC)n2)s1		2.8 °C	2.7 °C	3 °C
O=C(NCC1COc2ccccc2O1)c1ccc(NC(=O)c2ccco2)cc1 (stereo not given)	2 µM	2.2 °C	1.2 °C	1.6 °C
c1cc2[nH]c3c(c2c2nonc12)CCCC3	3 µM	2 °C	0 °C	1.2 °C

Now from value to compound:

IC50 [1]	ΔTm [2]	ΔTm [3]	ΔTm [4]	Structure (SMILES)
6 µM	1.3 °C	1.2 °C	1.6 °C	Cc1ccc(NCCCC(=O)N/N=C/c2cc(Br)cc(Br)c2O)cc1
	2 °C	1.2 °C	1.3 °C	CS(=O)(=O)c1ccc2nc(NC(=O)CCCOc3ccc(Cl)cc3)sc2c1
1.3 to 1.4 µM	2 °C	2.1 °C	2 °C	CCOCCCn1c(=S)[nH]c2cc(C(=O)NCC3COc4ccccc4O3)ccc2c1=O (stereo not given)
5 µM	0 °C	0.4 °C	0.7 °C	Cc1ccc(C(=O)CSc2nnc(-c3ccncc3)[nH]2)c(C)c1
